The list is not random: actives were taken first. Their share in the collection is about 2.6%.
PRMT1 inh: inhibitors of human PRMT1; Q99873; recombinant PRMT1, activity-based probe fluorescence polarization; inhibition, % at 2.79 µM; 1.3% of 370,000 active;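 active = inhibition above about 21% made by adding two undisclosed values, limit read from the data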
GSTO1 inh: blocks human GSTO1 in RBBP9 counter-screen | 1.1% of 300,000 active | P78417 | recombinant GSTO1, activity-based probe fluorescence polarization | inhibition, % at 5.96 µM;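 active = inhibition above the campaign mean inhibition plus 3 SD, cut at about 35% in these data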;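 note: 0% = GSTO1-1 with DMSO and 100% = wells lacking GSTO1-1 enzyme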
Apaf1 inhib: blocks human Apaf-1 apoptosome activity; reconstituted apoptosome caspase-3 activity, DEVD-Rh110 fluorescence; inhibition, % at 20 µM; 0.71% of 330,000 active; AID 489030; O14727; active = inhibition of at least 40% at 20 µM;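 note: plate controls were DMSO wells for no effect and DEVD-CHO caspase inhibitor wells for full effect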
Target sequence (O14727 whole entry, looked up): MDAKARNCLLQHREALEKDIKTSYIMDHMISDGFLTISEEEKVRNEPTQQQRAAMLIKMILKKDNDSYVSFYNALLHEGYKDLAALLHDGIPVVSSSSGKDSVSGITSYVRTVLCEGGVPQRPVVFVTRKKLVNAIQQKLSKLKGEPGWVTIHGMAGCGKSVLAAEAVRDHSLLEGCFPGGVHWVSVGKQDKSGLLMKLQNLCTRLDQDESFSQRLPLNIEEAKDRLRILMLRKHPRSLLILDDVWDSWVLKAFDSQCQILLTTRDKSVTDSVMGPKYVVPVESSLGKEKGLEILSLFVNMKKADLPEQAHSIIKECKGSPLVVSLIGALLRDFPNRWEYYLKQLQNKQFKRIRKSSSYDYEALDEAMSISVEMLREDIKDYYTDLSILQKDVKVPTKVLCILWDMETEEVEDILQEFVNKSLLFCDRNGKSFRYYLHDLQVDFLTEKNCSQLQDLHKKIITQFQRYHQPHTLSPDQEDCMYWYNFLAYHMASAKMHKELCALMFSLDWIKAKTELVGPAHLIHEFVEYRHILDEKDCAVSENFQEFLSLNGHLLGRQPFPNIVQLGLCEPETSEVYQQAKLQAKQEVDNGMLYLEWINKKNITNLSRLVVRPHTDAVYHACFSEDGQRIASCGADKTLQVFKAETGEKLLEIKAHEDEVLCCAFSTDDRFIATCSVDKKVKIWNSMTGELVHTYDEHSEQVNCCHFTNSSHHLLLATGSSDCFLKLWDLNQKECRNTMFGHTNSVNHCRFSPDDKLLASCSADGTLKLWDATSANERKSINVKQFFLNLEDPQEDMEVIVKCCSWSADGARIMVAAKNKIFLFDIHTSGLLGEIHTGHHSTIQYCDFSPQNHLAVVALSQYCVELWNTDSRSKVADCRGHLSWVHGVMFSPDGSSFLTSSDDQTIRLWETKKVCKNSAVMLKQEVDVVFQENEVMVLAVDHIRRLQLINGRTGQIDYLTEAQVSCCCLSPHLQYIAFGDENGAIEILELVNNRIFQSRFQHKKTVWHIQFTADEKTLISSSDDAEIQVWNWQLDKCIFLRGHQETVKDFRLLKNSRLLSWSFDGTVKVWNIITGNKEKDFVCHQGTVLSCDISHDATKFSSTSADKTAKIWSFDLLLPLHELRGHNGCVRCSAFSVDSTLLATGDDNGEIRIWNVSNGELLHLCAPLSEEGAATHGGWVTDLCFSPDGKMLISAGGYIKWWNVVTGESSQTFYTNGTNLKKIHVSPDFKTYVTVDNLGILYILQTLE
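Assay system – apoptosome proteins · Medium – Hepes buffer, pH 7.5 · Also added – cytochrome c with DEVD-Rh110 · Timing – 30 min compound preincubation, 50 min activation, room temperature · Detection – Rh110 fluorescence, excitation 480 nm, emission 540 nm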
TDP2 inh: blocks human TDP2 phosphodiesterase activity; O95551; recombinant TDP2, T5PNP hydrolysis, p-nitrophenol absorbance 415 nm; inhibition, % at 12.8 µM; 0.34% of 370,000 active; AID 720702;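 active = inhibition above the mean of all tested compounds plus 3 SD, set per campaign, cut at about 25% in these data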;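 note: 0% = DMSO with enzyme and 100% = buffer with substrate but no TDP2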
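Evaluation: % inhibition relative to enzyme-containing and enzyme-free wells. Material: recombinant human TDP2. Benchmarks: enzyme-free and DMSO wells. Timing: enzyme reaction with compound for 2 h at 37 °C. Compound dosing: 12.8 µM only. Measured by: p-Nitrophenol epi absorbance. Reagent: T5PNP substrate at 5 mM, a TopII-DNA adduct mimic. Replication: single well per compound.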
PAD4 FP inh: PAD4 (human) enzyme inhibition; Q9UM07; recombinant PAD4, RCA probe fluorescence polarization; inhibition, % at 6.36 µM; 0.41% of 330,000 active;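 active = percent inhibition above a cutoff equal to the mean of all tested compounds plus 3 SD, cut at about 15% in these data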;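 note: 0% = PAD4 with RCA probe and DMSO and 100% = probe without PAD4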
PRMT1 confirm: confirmation of human PRMT1 inhibitors; inhibition, % at 2.79 µM; shares compounds with PRMT1 inh; recombinant His-PRMT1, activity-based probe fluorescence polarization; 42% of 3,300 active;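 active = mean inhibition across replicates above the hit cutoff derived for the earlier primary screen, cut at about 22% in these data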
Starred values were filed as active, the others as inactive; x = not tested or not shown.

SMILES | PRMT1 inh | GSTO1 inh | Apaf1 inhib | TDP2 inh | PAD4 FP inh | PRMT1 confirm
CC(C)(C)c1ccc(Oc2ccc(NC(=O)c3ccco3)cn2)cc1 | 29* | -2 | 5 | 0 | 4 | 3
COc1ccccc1C(=O)CSc1nnc(-c2ccncc2)n1-c1ccc(Cl)cc1 | 0 | x | x | -1 | x | x
Cc1c(N2C(=O)/C(=C\c3ccccc3O)SC2=S)c(=O)n(-c2ccccc2)n1C | 47* | -2 | -7 | 9 | 4 | 83*
O=C1CC(c2ccc3ccccc3c2)N=C2N(Cc3ccc4c(c3)OCO4)C/C(=C/c3ccccc3)N12 (centres undefined) | 0 | x | x | -4 | x | x
COc1cc(/C=C2/C(C)=C(C#N)c3nc(N)c(C#N)c(C)c32)ccc1OCC(=O)O | 27* | -11 | 2 | 1 | -18 | 9
CCOC(=O)c1sc(NC(=O)CNCc2cccnc2)c(C(=O)OCC)c1C | 1 | 1 | 24 | 1 | -4 | x
O=[N+]([O-])c1ccc(Cl)c(C2Nc3cccc4cccc(c34)N2)c1 | 53* | 24 | 10 | -11 | -5 | 26*
CC1(C)CC(=O)C(C=Nc2cccnc2)=C(O)C1 | -5 | 6 | -1 | 10 | -2 | x
COc1cc(/C=N/NC(=O)CN2CCCCC2)ccc1OCc1ccc(Br)cc1 | -3 | -2 | 10 | -4 | -2 | x
NC(=O)C1=CN([C@@H]2O[C@H](COP(=O)(O)OP(=O)(O)OC[C@H]3O[C@@H](n4cnc5c(N)ncnc54)[C@H](O)[C@@H]3O)[C@@H](O)[C@H]2O)C=CC1 | 4 | x | x | 7 | x | x
CCN1CCSc2ccc(C(=O)NCc3ccccc3F)cc21 | 52* | -1 | 19 | 1 | 0 | 4
CC(=O)Nc1ccc2sn(-c3ccccc3)c(=O)c2c1 | 77* | x | x | -7 | x | 89*
COc1ccc(OCC(=O)N2c3ccccc3CC2C)c([N+](=O)[O-])c1 (centres undefined) | -2 | x | 8 | -10 | -5 | x
CCOc1cccc(C2C(C(=O)c3ccc(C)o3)=C(O)C(=O)N2Cc2ccncc2)c1 (centres undefined) | 2 | 4 | 1 | -13 | -4 | x
CS(=O)(=O)c1ccc(C(=O)Nc2nc(-c3ccco3)c(-c3ccco3)s2)cc1 | 35* | x | -5 | 7 | x | 28*
CN1CCc2c(sc(/N=C/c3ccco3)c2C(N)=O)C1 | 25* | 0 | 1 | -1 | 0 | 6
CC(=O)Oc1ccc(N2C(=O)CC(N3CCOCC3)C2=O)cc1 (centres undefined) | 43* | 12 | -23 | 8 | 0 | 11
COc1ccc(C=Nn2c(-c3ccc(F)cc3)n[nH]c2=S)c(OC)c1OC | 30* | x | x | -10 | x | 6
COc1cccc(-c2nc(=S)c3c(n2Cc2ccco2)CCCC3)c1 | 26* | -3 | 15 | 3 | -1 | 1
CCOC(=O)CSc1nc2sc3c(c2c(=O)[nH]1)CC(C)(CC)OC3 (centres undefined) | -1 | -3 | 16 | -2 | 1 | x
O=C(Oc1cccc2c(O)cccc12)c1ccccc1Cl | 4 | x | x | 2 | x | x
CC(=NO)c1ccc2c(c1)C(=NO)c1ccccc1-2 | 7 | x | x | 3 | x | x
O=C(NC(Cc1ccccc1)C(=O)O)/C(=C/c1ccco1)NC(=O)c1cccc(Br)c1 (centres undefined) | 25* | 7 | 14 | -3 | 0 | 7
N/C(Cc1cccc2ccccc12)=N\OC(=O)c1ccccc1F | 49* | x | 16 | 10 | x | 4
COC(=O)[C@]12C[C@H](CC(=O)N3CCSCC3)C(=O)N(Cc3cccc4ccccc34)C1=C[C@H](C(C)C)O[C@@H]2C1CC1 | 1 | x | x | -5 | x | x
SMILES | PRMT1 inh | GSTO1 inh | Apaf1 inhib | TDP2 inh | PAD4 FP inh | PRMT1 confirm
COc1ccccc1NS(=O)(=O)c1cc(NC(=O)C2CCC2)ccc1N1CCCCC1 | 36* | -25 | -3 | -11 | -6 | 4
COC(=O)C1CCN(C(=O)c2ccc3nccnc3c2)CC1 | 26* | x | -1 | 15 | x | 4
Cn1c(=O)[nH]c(NCCc2ccc(O)cc2)c([N+](=O)[O-])c1=O | 4 | 28 | -14 | -9 | 2 | x
COc1ccc(N2C(=O)CC(Cc3ccc(Br)cc3)C2=O)cc1 (centres undefined) | -4 | 7 | 3 | 1 | -3 | x
COc1ccccc1N1CCN(C(=O)CCC(=O)N2CCN(c3ccccc3OC)CC2)CC1 | -4 | -8 | 7 | 5 | -2 | x
O=C1NCCCCC1NC1CC(=O)N(c2ccccc2)C1=O (centres undefined) | 34* | 2 | 7 | -8 | -3 | 7
COc1ccc(NC(=S)NNS(=O)(=O)c2ccc3ccccc3c2)c(OC)c1 | 27* | 1 | -2 | 2 | -5 | 13
COc1ccc2c(c1)CN1C(=O)N(Cc3ccccc3)S(=O)(=O)CC21 (centres undefined) | -3 | x | x | -12 | x | x
COC(=O)[C@H](C(C)C)N(CCc1cn(Cc2ccccc2)nn1)S(=O)(=O)c1ccccc1Br | 1 | x | x | -6 | x | x
O=C(COC(=O)CNC(=O)c1ccccc1)Nc1ccc(F)c([N+](=O)[O-])c1 | 1 | 2 | -5 | -1 | -3 | x
O=C(Nn1c(O)c(C=C2N=c3ccccc3=N2)sc1=S)c1ccccc1 | 49* | -2 | 13 | -1 | -2 | 3
O=C(C1=C(O)C(=O)N(c2nccs2)C1c1ccccc1)c1cc2ccccc2o1 (centres undefined) | 92* | -23 | -4 | 0 | -45 | 132*
O=[N+]([O-])c1ccc(-c2csc3[n+]2CCS3)cc1 | 47* | 7 | 0 | -3 | -4 | 3
CCN(CC)c1ccc(NS(=O)(=O)c2ccc(-c3ccc(=O)[nH]n3)o2)c(C)c1 | 42* | 19 | 7 | 4 | 0 | 3
NS(=O)(=O)c1ccc(NC(=S)NC2CCCC2)cc1 | 34* | -3 | 0 | 4 | -2 | 20
CCOC(=O)C1=C(C)NC(=S)NC1c1ccc(-c2ccc(Cl)cc2)o1 (centres undefined) | 42* | -8 | 6 | -4 | -3 | 5
O=C(Nc1ccc(F)cc1)Nc1c(-c2ccc(C(F)(F)F)cc2)nc2ncccn12 | 2 | x | x | 0 | x | x
FC(F)Sc1ccc(Nc2ncnc3nc[nH]c23)cc1 | 35* | -10 | -9 | -2 | 4 | 20
CCC(=O)Oc1ccc2c(=O)c(-c3ccc4ccccc4n3)c(CC)oc2c1C | -2 | 9 | 14 | -14 | 0 | x
O=C(c1c[nH]c(C(=O)N2CCN(c3ccccc3F)CC2)c1)c1cccc(Cl)c1Cl | 1 | x | x | 0 | x | x
C=CCOC(=O)N[C@H](c1cccc(OC)c1)[C@H](C)/C=C/CC(=O)OC | -3 | x | x | 0 | x | x
NC(=O)/C(=C/c1ccco1)C(N)=S | 53* | 27 | 15 | 5 | 10 | 22*
Cc1ccccc1N=Nc1ccc(O)c2ncccc12 | 2 | -19 | x | 4 | -1 | x
O=C(OCCN1CCN(C2CN(Cc3cn(Cc4cccc(F)c4)nn3)S(=O)(=O)C2)CC1)c1cc2ccccc2o1 (centres undefined) | 2 | x | x | 0 | x | x
COc1ccc(CCNC(C(=O)Nc2cc(C)cc(C)c2)c2ccccc2)cc1 (centres undefined) | 9 | -2 | 38 | -17 | 0 | x
